This is a sample that favours compounds with a hit; in the whole collection about 2.2% have one here.
Mcl-1 Bim block – human Bim-Mcl-1 interaction inhibition. Q07820. Bead-based flow cytometry, Bim peptide-Mcl-1 binding. inhibition, % at 10 µM. 0.1% of 190,000 active. AID 1009; in the data active means inhibition above about 40%;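 further: 0% = no compound tracer wells and 100% = peptide blocker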
Mcl1-Bid inh – Mcl-1/Bid interaction inhibition. Q07820. TR-FRET Mcl-1/Bid-Dy647 peptide binding, 1536-well. inhibition, % at 21.7 µM. 0.97% of 220,000 active. AID 1021;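 active means compounds that cut the binding signal by more than half at the single screening dose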;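 further: His-tagged Mcl-1 with europium anti-His antibody binding Bid BH3 peptide; 0% = Mcl-1 plus peptide wells and 100% = peptide-only wells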
Mcl1-Noxa inh – disrupts binding of human Mcl-1 to Noxa peptide. Q07820. TR-FRET Mcl-1/Noxa peptide binding, 2 h. inhibition, % at 21.7 µM. 1.5% of 220,000 active. AID 1022;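 active means compounds that cut the protein-peptide binding signal by more than 50% relative to plate controls in a single-dose test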;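 further: His-tagged Mcl-1 with rhodamine Noxa BH3 peptide and terbium anti-His antibody; 0% = Mcl-1 plus Noxa peptide wells and 100% = peptide-only wells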
RBBP9 inhibitor – blocks human serine hydrolase RBBP9. 0.2% of 220,000 active. recombinant RBBP9, FP-Rh probe fluorescence polarization. AID 1515. O75884. inhibition, % at 7.94 µM;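 active means inhibition above the campaign mean of all tested compounds plus 3 SD, cut at about 14% in these data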;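 further: plate controls were DMSO wells with RBBP9 for no effect and wells lacking RBBP9 protein for full effect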
Target sequence (O75884 whole entry, looked up): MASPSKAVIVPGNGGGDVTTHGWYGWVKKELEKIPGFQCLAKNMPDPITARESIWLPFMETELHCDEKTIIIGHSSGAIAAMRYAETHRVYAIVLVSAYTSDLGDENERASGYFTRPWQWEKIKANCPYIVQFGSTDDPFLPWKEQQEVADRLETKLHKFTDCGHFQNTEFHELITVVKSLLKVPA
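Test system: recombinant human RBBP9. Quantity: 2.5 µM RBBP9 dispensing solution, before mixing. Detection: FP readout at 525/598 nm. Reagent: Serine-hydrolase probe FP-Rh, 375 nM pre-mixing. Measure: % inhibition. Control set: DMSO-treated enzyme wells and wells lacking RBBP9. Buffer or medium: Tris-NaCl-Pluronic buffer, pH 8.0. Times: preincubation 30 min plus labeling 45 min at 25 °C.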
MCL1-BIM inh – MCL1-BIM-BH3 interaction inhibition (human); Q07820; GST-MCL1 / FITC-Bim-BH3 fluorescence polarization; inhibition, % at 10.9 µM; 0.68% of 320,000 active; AID 2057;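 active means inhibition above the mean inhibition of all tested compounds plus 3 SD, set per campaign, cut at about 40% in these data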;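 further: 0% = DMSO wells and 100% = unlabeled Bim-BH3 peptide control; higher means more loss of mP so more displacement of Bim peptide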
EBV gp42 block – inhibitors of Epstein-Barr virus glycoprotein 42; Q1HVG2; Fluorescence polarization binding assay, mP read-out; inhibition, % (tested at 21.74 µM); 0.42% of 220,000 active; in the data active means inhibition above about 50%
Target sequence (Q1HVG2 whole entry, looked up): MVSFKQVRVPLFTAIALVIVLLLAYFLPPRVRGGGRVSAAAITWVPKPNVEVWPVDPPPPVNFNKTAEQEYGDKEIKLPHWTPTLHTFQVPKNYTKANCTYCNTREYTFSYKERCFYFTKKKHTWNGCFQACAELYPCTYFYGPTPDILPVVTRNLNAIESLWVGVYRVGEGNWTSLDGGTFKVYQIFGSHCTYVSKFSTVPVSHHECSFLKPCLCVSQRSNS
* = called active by the depositor; . = no result given.

SMILES | Mcl-1 Bim block | Mcl1-Bid inh | Mcl1-Noxa inh | RBBP9 inhibitor | MCL1-BIM inh | EBV gp42 block
Cc1ccc(N2NC(=O)/C(=C\c3cc4c(cc3[N+](=O)[O-])OCO4)C2=O)cc1C | 1.0 | 4.9 | 99.8* | -6.4 | 15.6 | -8.5
CN1CCC(N(C)CC(=O)Nc2ccc3c(c2)OC(F)(F)O3)CC1 | . | 59.8* | 28.8 | 0.7 | 6.8 | -4.3
CC(C)c1ccc(S(=O)(=O)/N=C2/C=CC(=O)c3ccccc32)cc1 | 0.0 | 0.4 | 77.7* | 6.5 | . | -2.2
Cc1nc(N/N=C\c2ccc3c(c2)OCO3)sc1C | . | . | . | . | -6.7 | .
Cc1ccccc1CN1CCN(C2CCC2)CC1CCO (configuration not stated) | . | . | . | . | 0.1 | .
O=c1c2cc(N3CCOCC3)ccc2[nH]c(=S)n1Cc1ccco1 | 3.0 | -99.5 | 57.8* | . | 22.5 | -7.8
Cc1cccc(Nc2cc(C)c3c(O)cccc3n2)c1C | 0.0 | -5.1 | 53.3* | 2.9 | 0.5 | -5.8
CCc1ccc(-n2c(SCC(=O)Nc3ccc(C(=O)O)cc3)nnc2-c2ccncc2)cc1 | . | -16.9 | 19.1 | -10.2 | 2.2 | -2.7
CC1(OC(=O)CCc2ccccc2)C(=O)C=C2C=C(C3CC3)OC=C2C1=O (configuration not stated) | . | . | . | . | 45.4* | .
CCc1cc2c(=O)n3c(nc2s1)-c1[nH]c2ccc(OC)cc2c1CC3 | -1.0 | 9.6 | 10.0 | 0.3 | 0.3 | -22.9
Cc1ccc(-n2c(O)c(C=Nc3ccccc3-c3n[nH]c(=S)[nH]c3=O)c3ccccc3c2=O)cc1C | -3.0 | -94.1 | 100.6* | -12.6 | . | 3.7
Cc1cccc(N/C(N)=N/c2nc(C)c(Cc3ccccc3)c(=O)[nH]2)c1 | 0.0 | 3.5 | 3.7 | -10.2 | -3.4 | 6.6
CCOc1ccc(OCCN(C)Cc2ccccc2)cc1 | -5.0 | 58.9* | 10.0 | 2.4 | 10.0 | -9.4
COc1ccc(CCNC(=O)C(=O)NCC2OCCN2C(=O)c2ccc(Cl)cc2)cc1OC (configuration not stated) | . | . | . | . | -3.8 | .
O=C(Nc1nccs1)c1cc(-c2ccccc2)nc2ccccc12 | -9.0 | 17.8 | 20.4 | -16.3 | -4.4 | -2.1
Cc1ccc2nc(NC(=O)c3cc(-c4ccco4)nc4ccccc34)sc2c1 | 0.0 | 53.4* | 41.5 | -7.8 | 0.7 | -16.2
CCOC(=O)c1ccc2nc(CCC(=O)N[C@H](C(=O)OC)C(C)C)c(=O)n(CC)c2c1 | -3.0 | -29.1 | 4.4 | -9.1 | 4.3 | -4.9
Cc1ccc(NC(=O)/C(C#N)=C/c2ccc(C)s2)c(C)c1 | -2.0 | -6.8 | 12.4 | 0.1 | 40.7* | -54.3
C=CCOC(=O)C1=C(C)N=c2s/c(=C3\C(=O)N(CC(=O)O)c4ccccc43)c(=O)n2C1c1ccc(OC)cc1 (configuration not stated) | . | 2.8 | 80.6* | -0.9 | 15.7 | 11.7
Cc1ccc2ncc(S(=O)(=O)c3ccccc3)c(N3CCCCC3C)c2c1 (configuration not stated) | . | . | . | . | 0.8 | .
C[C@@H](C(=O)NCCc1c[nH]c2ccccc12)[C@@H]1C[C@@]1(C)[C@@H](NC(=O)OCc1ccccc1)c1ccccc1 | 86.0* | -17.4 | -5.4 | -1.7 | -12.5 | -19.8
O=C(Nc1nccs1)c1ccc(COc2ccc(Cl)cc2)o1 | 5.0 | -1.1 | 7.3 | -7.4 | 10.2 | -5.9
CC(NC(N)=O)C(=O)Nc1ccc(Cl)c(S(=O)(=O)Nc2ccc(Br)cc2)c1 (configuration not stated) | -1.0 | -4.4 | 56.9* | -9.5 | -1.5 | 3.0
CC(=O)N1CCOc2ccc(S(=O)(=O)N3CCC(C(=O)NCc4ccc(F)cc4)CC3)cc21 | . | . | . | . | 0.7 | .
Cc1nn(C)c(C)c1C(C)NC(=O)c1cc(COc2ccc(F)c(F)c2)on1 (configuration not stated) | . | . | . | . | 6.5 | .
SMILES | Mcl-1 Bim block | Mcl1-Bid inh | Mcl1-Noxa inh | RBBP9 inhibitor | MCL1-BIM inh | EBV gp42 block
Cc1cc2cc(NC(=O)c3ccco3)ccc2[nH]1 | -2.0 | -16.8 | 8.5 | 4.1 | 3.8 | -4.3
O=S(=O)(Nc1ccc(N2CCCCC2)cc1)c1ccc(F)c(F)c1 | 5.0 | -41.1 | 51.3* | 1.0 | 1.6 | 9.1
CCCOc1ccc(OCCCCNC(C)CC)cc1 (configuration not stated) | -2.0 | 60.0* | 27.7 | -2.1 | 8.0 | -3.6
Cc1nnc(N2CCN(C)CC2)c2nn(-c3ccc(Cl)cc3)c(C)c12 | . | . | . | -4.3 | . | .
Cc1ccc(CNC2CCCCC2)s1 | . | . | . | . | 8.1 | .
COc1ccccc1OCC(=O)NNC(=O)Nc1ccc(Cl)cc1 | 2.0 | -24.6 | 12.7 | -2.0 | -4.9 | 6.0
COc1ccccc1NC(=O)Nc1nn(C)c2cccc(N(C)C)c12 | . | -87.1 | 34.2 | -2.5 | 2.4 | -0.9
C[C@H]1CCC[C@@]2(O[C@H](CCO)C[C@H](O)[C@H]2O)O1 | . | . | . | . | 7.0 | .
Cc1ccc2cc3c(N)c(C(=O)N4CC(=O)Nc5ccccc54)sc3nc2c1 | 0.0 | 7.8 | 58.5* | -1.8 | -19.1 | -62.2
